# Experiments:
# [1] = test system: Staphylococcus aureus; test: Antibacterial activity against methicillin-resistant Staphylococcus aureus H5996/08 after 48 hrs by broth microdilution method; assay type: functional; conditions: H5996/08, 48 h
# Summary of the method: (§1)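 Broth microdilution following […], with twofold compound dilutions in Mueller-Hinton bouillon. Incubated 24 and 48 h at 35 °C in the dark in a humid atmosphere. MIC (IC80) was taken as ≥80% growth reduction versus control, read visually and photometrically.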
# [2] = test system: Mycobacterium kansasii; test: Antimycobacterial activity against Mycobacterium kansasii 6509/96 after 21 days by micromethod; assay type: functional; conditions: 6509/96, 504 h
# Summary of the method: (§2)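 Micromethod in Sula semisynthetic medium, with compounds added as DMSO solutions at 1000, 500, 250, 125, 62, 32, 16, 8, 4, 2, 1, 0.5, 0.25. Inoculum dilutions: H37Rv 10^-3; M. avium 330/88 10^-5; M. kansasii 235/80 10^-4; M. kansasii 6509/96 10^-5. Incubated at 37 °C, read at 14 and 21 days, and at 7 days for M. kansasii. MIC was the lowest concentration inhibiting growth.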
# [3] = test system: Aspergillus fumigatus; test: Antifungal activity against Aspergillus fumigatus 231 after 48 hrs by broth microdilution method; assay type: functional; conditions: Aspergillus fumigatus, 231, 48 h
# [4] = test system: Nakaseomyces glabratus; test: Antifungal activity against Candida glabrata 20/I after 48 hrs by broth microdilution method; assay type: functional
# [5] = test system: Enterococcus sp.; test: Antibacterial activity against Enterococcus sp. J14365/08 after 48 hrs by broth microdilution method; assay type: functional; conditions: J14365/08, 48 h; summary of the method: as §1
# [6] = test system: Pichia kudriavzevii; test: Antifungal activity against Candida krusei E28 after 48 hrs by broth microdilution method; assay type: functional; conditions: E28, 48 h
# [7] = test system: Mycobacterium avium; test: Antimycobacterial activity against multidrug-resistant Mycobacterium avium 330/88 after 14 days by micromethod; assay type: functional; conditions: 330/88, 336 h; summary of the method: as §2
# [8] = test system: Nakaseomyces glabratus; test: Antifungal activity against Candida glabrata 20/I after 24 hrs by broth microdilution method; assay type: functional
# [9] = test system: Mycobacterium kansasii; test: Antimycobacterial activity against Mycobacterium kansasii 235/80 after 21 days by micromethod; assay type: functional; conditions: 235/80, 504 h; summary of the method: as §2
# [10] = test system: Klebsiella pneumoniae; test: Antibacterial activity against Klebsiella pneumoniae D11750/08 after 24 hrs by broth microdilution method; assay type: functional; conditions: D11750/08, 24 h; summary of the method: as §1
# [11] = test system: Lichtheimia corymbifera; test: Antifungal activity against Absidia corymbifera 272 after 24 hrs by broth microdilution method; assay type: functional; conditions: Lichtheimia corymbifera, 272, 24 h
# [12] = test system: Trichosporon beigelii; test: Antifungal activity against Trichosporon beigelii 1188 after 24 hrs by broth microdilution method; assay type: functional; conditions: Trichosporon beigelii, 1188, 24 h
# [13] = test system: Mycobacterium tuberculosis; test: Antimycobacterial activity against Mycobacterium tuberculosis H37Rv 331/88 after 21 days by micromethod; assay type: functional; conditions: H37Rv 331/88, 504 h; summary of the method: as §2
# [14] = test system: Mycobacterium tuberculosis; test: Antimycobacterial activity against Mycobacterium tuberculosis H37Rv 331/88 after 14 days by micromethod; assay type: functional; conditions: H37Rv 331/88, 336 h; summary of the method: as §2
# [15] = test system: Trichosporon beigelii; test: Antifungal activity against Trichosporon beigelii 1188 after 48 hrs by broth microdilution method; assay type: functional; conditions: Trichosporon beigelii, 1188, 48 h
# [16] = test system: Candida albicans; test: Antifungal activity against Candida albicans ATCC 44859 after 48 hrs by broth microdilution method; assay type: functional; conditions: ATCC 44859, 48 h
# [17] = test system: Mycobacterium avium; test: Antimycobacterial activity against multidrug-resistant Mycobacterium avium 330/88 after 21 days by micromethod; assay type: functional; conditions: 330/88, 504 h; summary of the method: as §2
# [18] = test system: Candida tropicalis; test: Antifungal activity against Candida tropicalis 156 after 48 hrs by broth microdilution method; assay type: functional; conditions: Candida tropicalis, 156, 48 h
# [19] = test system: Candida albicans; test: Antifungal activity against Candida albicans ATCC 44859 after 24 hrs by broth microdilution method; assay type: functional; conditions: ATCC 44859, 24 h
# [20] = test system: Pichia kudriavzevii; test: Antifungal activity against Candida krusei E28 after 24 hrs by broth microdilution method; assay type: functional; conditions: E28, 24 h
# [21] = test system: Aspergillus fumigatus; test: Antifungal activity against Aspergillus fumigatus 231 after 24 hrs by broth microdilution method; assay type: functional; conditions: Aspergillus fumigatus, 231, 24 h
# [22] = test system: Klebsiella pneumoniae; test: Antibacterial activity against Klebsiella pneumoniae D11750/08 after 48 hrs by broth microdilution method; assay type: functional; conditions: D11750/08, 48 h; summary of the method: as §1
# [23] = test system: Staphylococcus aureus; test: Antibacterial activity against Staphylococcus aureus CCM 4516/08 after 24 hrs by broth microdilution method; assay type: functional; conditions: CCM 4516/08, 24 h; summary of the method: as §1
# [24] = test system: Mycobacterium avium; test: Antimycobacterial activity against Mycobacterium avium; assay type: functional
# [25] = test system: Enterococcus sp.; test: Antibacterial activity against Enterococcus sp. J14365/08 after 24 hrs by broth microdilution method; assay type: functional; conditions: J14365/08, 24 h; summary of the method: as §1
# [26] = test system: Trichophyton mentagrophytes; test: Antifungal activity against Trichophyton mentagrophytes after 24 hrs by broth microdilution method; assay type: functional
# [27] = test system: Lichtheimia corymbifera; test: Antifungal activity against Absidia corymbifera 272 after 48 hrs by broth microdilution method; assay type: functional; conditions: Lichtheimia corymbifera, 272, 48 h
# [28] = test system: Mycobacterium kansasii; test: Antimycobacterial activity against Mycobacterium kansasii 235/80 after 7 days by micromethod; assay type: functional; conditions: 235/80, 168 h; summary of the method: as §2
# [29] = test system: Mycobacterium kansasii; test: Antimycobacterial activity against Mycobacterium kansasii 6509/96 after 14 days by micromethod; assay type: functional; conditions: 6509/96, 336 h; summary of the method: as §2
# [30] = test system: Escherichia coli; test: Antibacterial activity against Escherichia coli CCM 4517 after 48 hrs by broth microdilution method; assay type: functional; conditions: CCM 4517, 48 h; summary of the method: as §1
# [31] = test system: Staphylococcus epidermidis; test: Antibacterial activity against Staphylococcus epidermidis H6966/08 after 24 hrs by broth microdilution method; assay type: functional; conditions: H6966/08, 24 h; summary of the method: as §1
# [32] = test system: Escherichia coli; test: Antibacterial activity against Escherichia coli CCM 4517 after 24 hrs by broth microdilution method; assay type: functional; conditions: CCM 4517, 24 h; summary of the method: as §1
# [33] = test system: Staphylococcus aureus; test: Antibacterial activity against Staphylococcus aureus CCM 4516/08 after 48 hrs by broth microdilution method; assay type: functional; conditions: CCM 4516/08, 48 h; summary of the method: as §1
# [34] = test system: Trichophyton mentagrophytes; test: Antifungal activity against Trichophyton mentagrophytes after 48 hrs by broth microdilution method; assay type: functional
# [35] = test system: Mycobacterium kansasii; test: Antimycobacterial activity against Mycobacterium kansasii 6509/96 after 7 days by micromethod; assay type: functional; conditions: 6509/96, 168 h; summary of the method: as §2
# [36] = test system: Candida tropicalis; test: Antifungal activity against Candida tropicalis 156 after 24 hrs by broth microdilution method; assay type: functional; conditions: Candida tropicalis, 156, 24 h
# [37] = test system: Mycobacterium kansasii; test: Antimycobacterial activity against Mycobacterium kansasii 235/80 after 14 days by micromethod; assay type: functional; conditions: 235/80, 336 h; summary of the method: as §2
# [38] = test system: Mycobacterium tuberculosis; test: Antimycobacterial activity against drug-sensitive Mycobacterium tuberculosis; assay type: functional
# [39] = test system: Mycobacterium kansasii; test: Antimycobacterial activity against Mycobacterium kansasii; assay type: functional
# [40] = test system: Staphylococcus aureus; test: Antibacterial activity against methicillin-resistant Staphylococcus aureus H5996/08 after 24 hrs by broth microdilution method; assay type: functional; conditions: H5996/08, 24 h; summary of the method: as §1
# [41] = test system: Staphylococcus epidermidis; test: Antibacterial activity against Staphylococcus epidermidis H6966/08 after 48 hrs by broth microdilution method; assay type: functional; conditions: H6966/08, 48 h; summary of the method: as §1
# [42] = test system: PBMC; test: Cytotoxicity against human PBMC after 24 hrs by MTT assay; assay type: cell-based
# Summary of the method: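 Human peripheral blood mononuclear cells in RPMI-1640 with 10% fetal calf serum, 2 mM L-glutamine and gentamicin, 37 °C, 5% CO2. Seeded at 1.5–2.0 × 10⁵ cells/well. After 24 h, treated overnight in serum-free medium. Viability by MTT (2 mg/mL, 4 h); formazan dissolved in DMSO; OD540 minus OD620. Cytotoxicity % = [1 − OD treated/OD control] × 100; IC50 from dose-response curves. Four parallels, two independent experiments.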
# [43] = Lipophilicity, log P of the compound; assay type: physicochemical; conditions: octanol/water
# [44] = Selectivity index, ratio of IC50 for human PBMC to MIC for Mycobacterium tuberculosis H37Rv 331/88 after 14 days; assay type: functional
# Summary of the method: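 SI = PBMC IC50 (MTT cytotoxicity) divided by the MIC against the named M. tuberculosis strain. MIC taken after 14 days of incubation at 37 °C by the micromethod.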
smiles,measurement,setting,value
CC(=O)N[C@@H](Cc1ccccc1)C(=O)Oc1cc(Cl)ccc1C(=O)Nc1ccc(C(F)(F)F)cc1,MIC,[1],> 125 µM
same,MIC,[2],8 µM
same,MIC,[3],> 125 µM
same,MIC,[4],> 125 µM
same,MIC,[5],> 125 µM
same,MIC,[6],> 125 µM
same,MIC,[7],16 µM
same,MIC,[8],> 125 µM
same,MIC,[9],4 µM
same,MIC,[10],> 125 µM
same,MIC,[11],62.5 µM
same,MIC,[12],125 µM
same,MIC,[13],16 µM
same,MIC,[14],8 µM
same,MIC,[15],> 125 µM
same,MIC,[16],> 125 µM
same,MIC,[17],32 µM
same,MIC,[18],> 125 µM
same,MIC,[19],> 125 µM
same,MIC,[20],62.5 µM
same,MIC,[21],62.5 µM
same,MIC,[22],> 125 µM
same,MIC,[23],125 µM
same,MIC,[24],1 µM
same,MIC,[25],125 µM
same,MIC,[26],125 µM
same,MIC,[27],> 125 µM
same,MIC,[28],4 µM
same,MIC,[29],8 µM
same,MIC,[30],> 125 µM
same,MIC,[31],125 µM
same,MIC,[32],> 125 µM
same,MIC,[33],> 125 µM
same,MIC,[34],> 125 µM
same,MIC,[35],4 µM
same,MIC,[36],> 125 µM
same,MIC,[37],4 µM
same,MIC,[38],1 µM
same,MIC,[39],1 µM
same,MIC,[40],125 µM
same,MIC,[41],> 125 µM
CC(=O)N[C@@H](Cc1ccccc1)C(=O)Oc1ccc(Cl)cc1C(=O)Nc1ccc(Cl)c(Cl)c1,MIC,[2],4 µM
same,IC50,[42],44 µM
same,MIC,[7],8 µM
same,MIC,[9],4 µM
same,MIC,[13],1 µM
same,MIC,[14],0.5 µM
same,MIC,[17],8 µM
same,logP,[43],5.12
same,MIC,[24],1 µM
same,MIC,[28],1 µM
same,MIC,[29],2 µM
same,MIC,[35],1 µM
same,MIC,[37],2 µM
same,MIC,[38],1 µM
same,MIC,[39],1 µM
same,Selectivity Index,[44],88
CC(=O)N[C@@H](Cc1ccccc1)C(=O)Oc1ccc(Cl)cc1C(=O)Nc1ccc(Br)cc1,MIC,[2],8 µM
same,MIC,[3],> 125 µM
same,MIC,[4],> 125 µM
same,MIC,[6],> 125 µM
same,MIC,[7],4 µM
same,MIC,[8],> 125 µM
same,MIC,[9],4 µM
same,MIC,[11],125 µM
same,MIC,[12],125 µM
same,MIC,[13],2 µM
same,MIC,[14],2 µM
same,MIC,[15],> 125 µM
same,MIC,[16],> 125 µM
same,MIC,[17],8 µM
same,logP,[43],4.83
same,MIC,[18],> 125 µM
same,MIC,[19],125 µM
same,MIC,[20],125 µM
same,MIC,[21],125 µM
same,MIC,[24],1 µM
same,MIC,[26],> 125 µM
same,MIC,[27],> 125 µM
same,MIC,[28],4 µM
same,MIC,[29],4 µM
same,MIC,[34],> 125 µM
same,MIC,[35],4 µM
same,MIC,[36],> 125 µM
same,MIC,[37],4 µM
same,MIC,[38],1 µM
same,MIC,[39],1 µM
